Compound activity: PubChem, several laboratories
MrgX1 PAM = positive allosteric modulators of MrgX1, primary screen, HEK293 cells, Fluo-4 calcium flux; Mas-related G-protein coupled receptor member X1 (Homo sapiens), Q96LB2; FDSS; active compounds read high; B-score at 10 µM; 310,000 tested, 0.63% active;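 active means plate-corrected calcium response at least 3 library SD above typical, normal starting fluorescence, not activating the receptor alone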;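 further: compound read alongside a low EC10 to EC30 dose of BAM8-22 agonist; peak minus trough fluorescence over baseline measured at the second addition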
Target sequence (Q96LB2 whole entry, looked up): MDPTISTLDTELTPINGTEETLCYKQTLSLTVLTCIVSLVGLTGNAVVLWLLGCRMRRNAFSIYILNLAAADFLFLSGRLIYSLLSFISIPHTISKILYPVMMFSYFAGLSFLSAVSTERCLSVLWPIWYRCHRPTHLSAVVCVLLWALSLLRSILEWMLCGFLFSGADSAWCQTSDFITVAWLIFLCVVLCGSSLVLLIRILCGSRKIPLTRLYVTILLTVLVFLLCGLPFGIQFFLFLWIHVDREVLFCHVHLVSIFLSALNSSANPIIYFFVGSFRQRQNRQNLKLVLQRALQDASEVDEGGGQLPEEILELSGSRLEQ
MrgX1 antag = antagonists of human MrgX1 receptor, primary screen, HEK293 cells, Fluo-4 calcium flux. Mas-related G-protein coupled receptor member X1 (Homo sapiens), Q96LB2. BAM8-22 antagonism; active compounds read low. B-score at 10 µM. 310,000 tested, 1.3% active. AID 588676, 2011;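 active means calcium-response B-score plate-corrected more than 3 library SD below zero, starting fluorescence within 5 deviations, no agonist response on first addition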;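 further: peak minus trough fluorescence over baseline after final BAM8-22 challenge near maximal dose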
MrgX1 agonist = agonists of human MrgX1 receptor, primary screen, HEK293 cells, Fluo-4 calcium flux; Mas-related G-protein coupled receptor member X1 (Homo sapiens), Q96LB2; Fluo-4 calcium fluorescence, agonist mode; active compounds read high; B-score at 10 µM; 310,000 tested, 0.44% active;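 active means calcium response B-score plate-corrected fluorescence ratio at least 3 library SD, with starting fluorescence B-score inside 5 SD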
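Test system: Stable human MrgX1 HEK293 cell line | Schedule: Overnight plating before 1 h dye loading | Read-out basis: Baseline-normalised fluorescence change ratio, B-scored | Detection: Kinetic calcium dye fluorescence, Fluo-4 NW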
RGS4 pot = RGS4 potentiators or activators, primary screen, cell-based, HEK293 M3R inducible RGS4, calcium flux | carbachol calcium flux Fluo4; active compounds read low | 310,000 tested, 0.92% active | B-score at 10 µM;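 active means B-score of the integrated calcium signal more than 4 SD below the library mean, with starting fluorescence not abnormally high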;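 further: negative B-score means reduced calcium response which marks RGS4 activation or potentiation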
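test system = HEK293 cells with stable M3R and inducible RGS4 | schedule = recording 10 s baseline at 1 Hz, 100 s post-agonist | technique = Fluo4-AM (2 µM) calcium-flux fluorescence, kinetic read | measure = Agonist-evoked peak-minus-minimum fluorescence over baseline, integrated ratio, B score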
RGS4 inh = RGS4 inhibitors, primary screen, cell-based, HEK293 M3R inducible RGS4, calcium flux | Regulator of G-protein signaling 4 (Homo sapiens), P49798 | Fluo-4 calcium flux; active compounds read high; triggered by carbachol at its EC20 | B-score at 10 µM | 310,000 tested, 0.45% active | AID 463165, 2010;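 active means B-score, a plate-corrected calcium signal, over three deviations above library mean, with baseline fluorescence within five deviations of library mean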;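 further: RGS4 expression induced by doxycycline in cells with stable M3 receptor; B-score is computed from the integrated fluorescence ratio over baseline after carbachol; higher B-score means a larger calcium signal and so more RGS4 inhibition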
Target sequence (P49798 whole entry, looked up): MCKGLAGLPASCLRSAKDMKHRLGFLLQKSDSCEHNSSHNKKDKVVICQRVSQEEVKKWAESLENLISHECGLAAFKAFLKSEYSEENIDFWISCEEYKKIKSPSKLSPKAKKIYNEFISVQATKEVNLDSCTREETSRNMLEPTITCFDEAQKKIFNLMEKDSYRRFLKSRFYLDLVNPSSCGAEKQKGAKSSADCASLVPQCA
PHOSPHO1 inh = PubChem AID 1565; recombinant PHOSPHO1, absorbance phosphatase assay; inhibition, % at 13.3 µM; Phosphoethanolamine/phosphocholine phosphatase (Homo sapiens), Q8TCT1; 290,000 tested, 1.1% active; in the data active means inhibition above about 60%
The depositor's hits bear a star. An excerpt weighted towards active compounds, which were near 4.5% of everything screened.

For Cc1cc(NC(=O)CCSc2ccc(Cl)cc2)no1 the results were MrgX1 PAM inactive, MrgX1 antag inactive, MrgX1 agonist inactive, RGS4 pot inactive, RGS4 inh inactive and PHOSPHO1 inh 62*.
O=C(Cc1ccccc1)N/N=C/c1cc(Br)cc(Br)c1O was read as MrgX1 PAM inactive, MrgX1 antag inactive, MrgX1 agonist inactive, RGS4 pot inactive, RGS4 inh inactive and PHOSPHO1 inh 11.
COc1ccccc1OCCc1nnc(N)s1 was read as MrgX1 PAM inactive, MrgX1 antag inactive, MrgX1 agonist inactive, RGS4 pot inactive, RGS4 inh inactive and PHOSPHO1 inh 3.
Screening Cc1cc(C)nc(OC(=O)c2ccc(Cl)cc2Cl)n1 returned MrgX1 PAM inactive, MrgX1 antag inactive, MrgX1 agonist inactive, RGS4 pot -7.3*, RGS4 inh inactive and PHOSPHO1 inh 25.
`CCN(CC)CCNC(=O)CCCCn1c(=S)[nH]c2c([nH]c3ccc(OC)cc32)c1=O` gave MrgX1 PAM inactive, MrgX1 antag inactive, MrgX1 agonist inactive, RGS4 pot inactive, RGS4 inh inactive and PHOSPHO1 inh 95*.
For N#Cc1c(N(CCO)CCO)nc(N)c2c(N)nc3c(c12)CC(=O)N3Cc1cccs1 the results were MrgX1 PAM inactive, MrgX1 antag -4.5*, MrgX1 agonist inactive, RGS4 pot inactive, RGS4 inh inactive and PHOSPHO1 inh -10.
For COc1cc(/C=C(\C#N)c2nc(-c3cc4ccccc4oc3=O)cs2)ccc1O the results were MrgX1 PAM inactive, MrgX1 antag -9.2*, MrgX1 agonist inactive, RGS4 pot inactive, RGS4 inh inactive and PHOSPHO1 inh -11.
For CC(CCOS(N)(=O)=O)c1ccccc1 (stereo not drawn) the results were MrgX1 PAM inactive, MrgX1 antag inactive, MrgX1 agonist inactive, RGS4 pot inactive, RGS4 inh inactive and PHOSPHO1 inh -7.
`Cc1ccc(S(=O)(=O)NC(=O)c2ccc(-c3ccc(-c4ccccc4)cc3)o2)c(C)c1` gave MrgX1 PAM inactive, MrgX1 antag inactive, MrgX1 agonist inactive, RGS4 pot -9.1*, RGS4 inh inactive and PHOSPHO1 inh -11.
CCOc1ccc(OCc2cccc(C(=O)Nc3ccc(CN4CCCCC4)cc3)c2)cc1 was read as MrgX1 PAM inactive, MrgX1 antag inactive, MrgX1 agonist inactive, RGS4 pot -7.3*, RGS4 inh inactive and PHOSPHO1 inh -7.
For COCCn1c(SCc2nc3ccccc3c(=O)[nH]2)nc2ccccc2c1=O the results were MrgX1 PAM inactive, MrgX1 antag inactive, MrgX1 agonist inactive, RGS4 pot inactive, RGS4 inh inactive and PHOSPHO1 inh 32.
For COc1ccc(OC)c(/C=C2/Sc3ccccc3C2=O)c1 the results were MrgX1 PAM 8.7*, MrgX1 antag inactive, MrgX1 agonist inactive, RGS4 pot inactive, RGS4 inh inactive and PHOSPHO1 inh 37.
O=C(Nc1cccnc1)c1ccc(NS(=O)(=O)c2cccc([N+](=O)[O-])c2)cc1 was read as MrgX1 PAM 14*, MrgX1 antag inactive, MrgX1 agonist inactive, RGS4 pot inactive, RGS4 inh inactive and PHOSPHO1 inh 5.
For CCC(=O)N1CCN(c2ccc(NC(=O)c3ccc4ccccc4c3)cc2)CC1 the results were MrgX1 PAM inactive, MrgX1 antag inactive, MrgX1 agonist inactive, RGS4 pot inactive, RGS4 inh inactive and PHOSPHO1 inh -56.
O=C(COC(=O)c1cccc(C(=O)OCC(=O)NC2CC2)n1)NC1CC1 was read as MrgX1 PAM inactive, MrgX1 antag inactive, MrgX1 agonist inactive, RGS4 pot inactive, RGS4 inh inactive and PHOSPHO1 inh 28.
CCc1ccc(OCC(=O)N(CC)CC)cc1 was read as MrgX1 PAM inactive, MrgX1 antag inactive, MrgX1 agonist inactive, RGS4 pot inactive, RGS4 inh inactive and PHOSPHO1 inh 27.
O=C(NCCCNC(=O)c1cnccn1)c1ccc(Br)cc1 was read as MrgX1 PAM inactive, MrgX1 antag inactive, MrgX1 agonist inactive, RGS4 pot inactive, RGS4 inh inactive and PHOSPHO1 inh 36.
`Cc1ncc([N+](=O)[O-])n1CC(=O)N/N=C/c1ccccc1F` gave MrgX1 PAM inactive, MrgX1 antag inactive, MrgX1 agonist inactive, RGS4 pot inactive, RGS4 inh inactive and PHOSPHO1 inh 68*.
For CCCCCn1c(N2CCC(Cc3ccccc3)CC2)nc2c1c(=O)[nH]c(=O)n2C the results were MrgX1 PAM inactive, MrgX1 antag inactive, MrgX1 agonist inactive, RGS4 pot -9* and RGS4 inh inactive.
Screening CSc1ncccc1C(=O)Nc1nc2ccc(Oc3ccccc3)cc2s1 returned MrgX1 PAM inactive, MrgX1 antag inactive, MrgX1 agonist inactive, RGS4 pot inactive, RGS4 inh inactive and PHOSPHO1 inh -4.
Screening O=C(c1cccc(C(=O)N2CCN(c3ncccn3)CC2)c1)N1CCN(c2ncccn2)CC1 returned MrgX1 PAM inactive, MrgX1 antag inactive, MrgX1 agonist inactive, RGS4 pot inactive, RGS4 inh inactive and PHOSPHO1 inh 30.
For COCc1cc(CN2CCCC(C(=O)c3cccc(C(F)(F)F)c3)C2)ccc1OC (stereo not drawn) the results were MrgX1 PAM inactive, MrgX1 antag inactive, MrgX1 agonist inactive, RGS4 pot inactive, RGS4 inh inactive and PHOSPHO1 inh -2.
For Cc1ccccc1CSCc1ccc(C(=O)NCCCN2CCOCC2)o1 the results were MrgX1 PAM inactive, MrgX1 antag inactive, MrgX1 agonist inactive, RGS4 pot inactive, RGS4 inh inactive and PHOSPHO1 inh 28.
COCCCNC(=O)N1c2ccccc2Sc2ccccc21 was read as MrgX1 PAM inactive, MrgX1 antag inactive, MrgX1 agonist inactive, RGS4 pot inactive, RGS4 inh inactive and PHOSPHO1 inh 26.
`COc1ccc(C(C(=O)NC2CCCC2)N(C(=O)c2snc(C(N)=O)c2N)c2cccc(O)c2)cc1` (stereo not drawn) gave MrgX1 PAM 6.5*, MrgX1 antag inactive, MrgX1 agonist inactive, RGS4 pot inactive, RGS4 inh inactive and PHOSPHO1 inh -83.
`O=C(CSc1nc2ccccc2[nH]1)NCCN1CCCCC1` gave MrgX1 PAM inactive, MrgX1 antag inactive, MrgX1 agonist inactive, RGS4 pot inactive, RGS4 inh inactive and PHOSPHO1 inh 65*.
